Screening data from PubChem.
CHOP UPR activ = apoptotic UPR (CHOP) activation; CHO-CHOP luciferase reporter, luminescence; percent of tunicamycin response over DMSO baseline; activation, % at 10 µM; hit rate 0.34% among 330,000; AID 449763;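 active = at 10 µM dose, activation of 40% or more, normalized to positive control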;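 also: 100% = tunicamycin at 10 µg/mL and 0% = DMSO alone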
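Evaluation: % reporter activation, DMSO baseline versus tunicamycin full activation; System: CHO-CHOP luciferase reporter cell line; Input: 500 cells/well; Incubation: 6 h compound treatment, 37 °C; Measured by: Steady-Glo luciferase luminescence; Dosing: one dose, 10 µM in 0.5% DMSO; Buffer or medium: F12 medium, 10% FBS; Benchmarks: positive tunicamycin 10 µg/mL, negative DMSO alone.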
p97 inhibitor = inhibitors of human p97 ATPase. inhibition, % at 8 µM. hit rate 0.42% among 220,000. AID 1481. P55072. recombinant p97 ATPase, Kinase-Glo ATP luminescence, 3 h; in the data active = inhibition above about 15%;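 also: 0% = DMSO vehicle and 100% = wells lacking enzyme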
Target sequence (P55072 whole entry, looked up): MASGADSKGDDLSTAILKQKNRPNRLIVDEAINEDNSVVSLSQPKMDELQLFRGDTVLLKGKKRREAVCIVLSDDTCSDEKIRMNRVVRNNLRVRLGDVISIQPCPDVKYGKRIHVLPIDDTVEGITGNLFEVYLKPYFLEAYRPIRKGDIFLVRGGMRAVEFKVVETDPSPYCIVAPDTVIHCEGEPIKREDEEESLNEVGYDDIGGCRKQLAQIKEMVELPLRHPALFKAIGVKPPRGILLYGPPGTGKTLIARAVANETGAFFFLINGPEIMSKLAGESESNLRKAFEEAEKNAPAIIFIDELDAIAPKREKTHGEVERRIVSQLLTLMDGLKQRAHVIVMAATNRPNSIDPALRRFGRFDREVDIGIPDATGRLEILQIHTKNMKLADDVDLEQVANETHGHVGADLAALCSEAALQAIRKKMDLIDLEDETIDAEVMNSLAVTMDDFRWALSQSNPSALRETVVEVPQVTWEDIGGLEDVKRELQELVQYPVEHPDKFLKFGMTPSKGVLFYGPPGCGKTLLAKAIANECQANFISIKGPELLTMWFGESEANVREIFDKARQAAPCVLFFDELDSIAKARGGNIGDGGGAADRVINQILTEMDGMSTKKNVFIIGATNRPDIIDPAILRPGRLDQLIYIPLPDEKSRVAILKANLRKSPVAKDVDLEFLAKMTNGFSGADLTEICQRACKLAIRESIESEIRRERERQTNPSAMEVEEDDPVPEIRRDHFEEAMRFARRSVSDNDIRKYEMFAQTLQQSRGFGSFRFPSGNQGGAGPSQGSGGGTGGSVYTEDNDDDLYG
HCV NS3 hel inh = blocks Hepatitis C virus NS3 helicase unwinding; AID 1800; NS3 helicase DNA unwinding, Cy5 molecular beacon fluorescence; hit rate 0.56% among 290,000; inhibition, % at 10.9 µM;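 active = inhibition above the mean of all tested compounds plus 3 SD, set per campaign, cut at about 35% in these data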;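 also: 0% = DMSO wells and 100% = thioflavine S control wells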
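Material: hepatitis C virus NS3 helicase domain fragment enzyme; measured by: Cy5 fluorescence, 0 and 60 min reads; control set: DMSO and thioflavine S; incubation: 60 min unwinding reaction at 25 °C after ATP addition; read-out basis: % inhibition from 60/0 min fluorescence ratio, DMSO 0%, thioflavine S 100%; repeats: singlicate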
M18AAP inhibitor = PfM18AAP enzyme inhibition. AID 1822. inhibition, % at 7.35 µM. recombinant PfM18AAP, H-Glu-NHMec fluorogenic cleavage. hit rate 1.2% among 290,000;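 active = inhibition above the campaign mean inhibition over all tested compounds plus 3 SD, cut at about 28% in these data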;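 also: 0% = plate median of test compound wells and 100% = 2 mM ZnCl2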
XBP1 UPR activ = activators of adaptive arm of unfolded protein response (XBP1) | CHO-XBP1 luciferase reporter, IRE1-XBP1 UPR activation, luminescence; percent of tunicamycin response, DMSO as zero | activation, % at 20 µM | hit rate 0.33% among 330,000 | AID 463104;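 active = versus positive control, 20 µM dose yields 30% or more activation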;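 also: 100% = tunicamycin at 10 µg/mL and 0% = DMSO only wells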
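Assay system: IRE1-XBP1 luciferase reporter CHO line. Input: 1000 cells/well. Buffer or medium: F12 with 10% serum. Doses: 20 µM, 1% DMSO. Times: overnight seeding at 37 °C, 6 h compound treatment at 37 °C. Technique: Steady-Glo luciferase glow luminescence, 10 min after reagent addition.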
CHOP inh = CHOP inhibition in unfolded protein response; CHO-K1 CHOP-promoter luciferase, tunicamycin-induced, 15-18 h; inhibition, % at 10 µM; hit rate 3.8% among 220,000;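 active = compounds that reduced the stress-induced luciferase reporter signal by more than about 70% of percent inhibition, limit read from the data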;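 also: 0% = tunicamycin plus vehicle and 100% = wells without tunicamycin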
UPR CHOP confirm = confirmation of apoptotic unfolded protein response (CHOP) activators; shares compounds with CHOP UPR activ; CHO-CHOP cells, CHOP-luciferase reporter luminescence; percent of tunicamycin response, DMSO as zero; activation, % at 10 µM; hit rate 64% among 1,000; in the data active = activation above about 33%;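 also: 0% = DMSO wells and 100% = tunicamycin 10 µg/mL wells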
An asterisk follows results filed as active; . = no result shown. A selection: hits, their analogues and other compounds. The true share with any hit is near 4.5%.

SMILES | CHOP UPR activ | p97 inhibitor | HCV NS3 hel inh | M18AAP inhibitor | XBP1 UPR activ | CHOP inh | UPR CHOP confirm
CCCCNC1C(CC)C(CCC)C(C#N)(C#N)C1(C#N)C#N (centres undefined) | 74* | -4 | -26 | -4 | -8 | -10 | 34*
O=C(NCc1cccnc1)NC(C(F)(F)F)C(F)(F)F | -3 | 0 | 4 | 1 | 6 | -37 | .
COc1ccc(C(=O)Nc2ccccc2C(=O)N/N=C/c2ccccn2)cc1OC | 101* | -26 | -2 | 2 | 9 | 51 | 100*
CCCCN(C(=O)c1c(CC)noc1C)c1c(N)n(CCCC)c(=O)[nH]c1=O | 1 | . | . | . | -1 | . | .
COc1c(Cl)cc(Cl)cc1/C=C/C(=O)c1ccc(NC(=O)c2cccs2)cc1 | 55* | 8 | -3 | -2 | 12 | -116 | 247*
COC(=O)c1c(NC(=O)c2ccc([N+](=O)[O-])o2)sc2c1CCN(C(C)C)C2 | 71* | . | 0 | 8 | -9 | . | 56*
COc1ccc(-c2cc(C(F)(F)F)nc(S(=O)(=O)CCCC(=O)Nc3cccc(O)c3)n2)cc1OC | 55* | 2 | -9 | -25 | 6 | -125 | 22
O=C(CSc1cccc2cccnc12)N/N=C/c1ccc(O)cc1 | -2 | 0 | -3 | 9 | 1 | 21 | .
COc1ccc(C(=O)Nc2ccccc2C(=O)Nc2cc(C)ccn2)cc1 | 5 | . | -8 | -10 | 1 | . | .
Cc1ccc(-c2nn3c(C)nnc3s2)cc1NC(=O)c1ccc(-c2ccc(Cl)cc2Cl)o1 | 46* | -5 | 19 | -8 | 51* | 81* | 35*
C/C(CC1CC2=C(CC1(C)C)C(C)(C)CCC2)=N\NC(N)=S (centres undefined) | 57* | -7 | 10 | -25 | 25 | -62 | 27
O=C(CCc1nc2ccccc2s1)NC1CCOC1=O (centres undefined) | 0 | -7 | 5 | -8 | 2 | -6 | .
Cc1cc(Cl)nc(Cl)c1C(=O)NCc1ccc(Cl)cc1 | 1 | . | -2 | -2 | -7 | . | .
Cc1cccc(CSc2cccc3cccnc23)c1 | 407* | -8 | 16 | 5 | 5 | 0 | 254*
CCOC(=O)C(CC)(CC)C(=O)/C=C/c1cccc(Br)c1 | 54* | -1 | 0 | -1 | 3 | . | 70*
Cn1nnnc1Sc1ncnc2scc(-c3cc4ccccc4o3)c12 | 86* | . | . | . | -7 | . | 118*
O=C(N/N=C/c1cccc2cccnc12)c1ccccc1O | 347* | 3 | 2 | 7 | 3 | 46 | 559*
O=C(Nc1ccc(Cl)c(Cl)c1)Nc1ccccc1O | 4 | 7 | 0 | 1 | 0 | -7 | .
O=C(Nc1nc(-c2ccccn2)cs1)c1ccc(Br)s1 | 60* | 2 | 9 | -7 | 17 | -29 | 42*
O=[N+]([O-])c1ccc(C=Nc2ccc(Cl)c([N+](=O)[O-])c2)s1 | 61* | 3 | 17 | -3 | -3 | -25 | 49*
COc1cc(/C=C(\C#N)C(=O)NC2CCCCC2C)ccc1OS(=O)(=O)c1ccc(C)cc1 (centres undefined) | 76* | 7 | -3 | -1 | 23 | 62 | 9
COc1ccc(C(=O)/C=C2/C(=O)Nc3ccccc32)c(OC)c1 | 109* | . | -27 | 10 | 5 | . | 114*
COC(=O)c1cc(=O)n(Cc2ccc(OC)c(OC)c2)c(=Nc2ccc(F)cc2)s1 | 22 | 1 | -5 | 1 | 12 | 31 | .
CN(C(=O)CC1C(=O)NCCN1Cc1ccc(F)c(F)c1)C1CCCCC1 (centres undefined) | -1 | . | -19 | -6 | -3 | . | .
COc1cc(/C=C/C(O)=C/C(=O)/C=C/c2ccc(O)cc2)ccc1O | 1 | . | . | . | 3 | . | .
SMILES | CHOP UPR activ | p97 inhibitor | HCV NS3 hel inh | M18AAP inhibitor | XBP1 UPR activ | CHOP inh | UPR CHOP confirm
O=C(CCN1C(=O)C2C3C=CC(C4CC34)C2C1=O)Oc1cccc2cccnc12 (centres undefined) | 72* | 3 | -1 | -1 | 10 | 48 | 60*
CCOC(=O)c1ccc(NS(=O)(=O)c2cn(C)cn2)cc1 | -2 | . | -3 | -4 | -4 | . | .
Cc1cc2ncn(-c3ncccc3[N+](=O)[O-])c2cc1C | 0 | . | 13 | 16 | 6 | . | .
CCN(CC)c1ccc(/C=N/N2CCOCC2)c(O)c1 | 2 | 1 | 3 | 12 | -1 | 34 | .
COc1cccc(/C=N/NC(=O)Cn2nc(C)c([N+](=O)[O-])c2C)c1O | -2 | -1 | 2 | -3 | -3 | 51 | .
O=C(N/N=C(\c1ccccc1)c1cccnc1)c1ccc(O)cc1 | 1 | . | -2 | 6 | -2 | . | .
COC(=O)c1ccc(N=NNc2ccccc2)cc1 | 3 | 1 | 5 | 6 | 1 | 19 | .
C/C(=N\N=C1\NC(=O)C(CC(=O)Nc2ccc(Cl)cc2)S1)c1ccco1 (centres undefined) | 1 | 7 | -17 | 11 | -2 | 29 | .
CC(=O)Nc1nc2c(F)cccc2s1 | -1 | -1 | 4 | 1 | -2 | . | .
CCc1nnc(NC(=O)c2nc(S(=O)(=O)Cc3cccc(C)c3)ncc2Cl)s1 | 72* | . | 15 | -23 | -11 | . | 30
O=C(Nc1ccc(S(=O)(=O)N2CCOCC2)cc1)c1ccc([N+](=O)[O-])o1 | 139* | 3 | 0 | 1 | -1 | -89 | 98*
CCCN(CCC)C(=O)c1cc([N+](=O)[O-])cc2c1-c1ccc([N+](=O)[O-])cc1C2=C(C#N)C#N | 335* | 3 | -6 | -3 | -2 | -66 | 201*
O=c1c2ccccc2nc2sc(Nc3cccc(Cl)c3)nn12 | 5 | . | . | . | -1 | . | .
CCCCCCCCCn1c2c(c(=N)c3c1CCC3)CCC2 | 57* | 2 | -45 | -5 | 23 | . | 43*
CCN(CC(=O)Nc1ccc(NC(C)=O)cc1)C(=O)/C=C/c1ccc(S(=O)(=O)N2CCCCCC2)cc1 | 0 | . | 7 | 4 | -5 | . | .
Cc1cc(C)n(-c2nc(NCCO)c3c4c(sc3n2)CCCC4)n1 | 3 | 1 | -7 | 5 | 3 | -65 | .
Cc1ccc(NC(=S)N2CCN(Cc3ccccc3)CC2)cc1 | 2 | 3 | -4 | -2 | -2 | -5 | .
O=C(Nc1nc2ccc(F)cc2s1)c1ccccn1 | 80* | -16 | -3 | 6 | -8 | 81* | 73*
O=Cc1ccc(O)c2ncccc12 | 86* | 5 | 13 | 4 | 24 | 20 | 89*
